Laboratory results reported in ChEMBL document CHEMBL1255347, “Multiclonal outbreak of Klebsiella pneumoniae producing extended-spectrum beta-lactamase CTX-M-2 and novel variant CTX-M-59 in a neonatal intensive care unit in Brazil” (2008).
≈ marks a conversion by molar mass, not a printed value.

Columns and labels:
Klebsiella pneumoniae [1] = experiment: Antimicrobial activity against CTX-M-2 and TEM-1 producing Klebsiella pneumoniae transconjugants/transformants with PFGE pulsotype J by Etest in presence of clavulanic acid; type: functional
Procedure, shortened: (§1)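 The recipient was E. coli XL1-Blue Rifr NAr. Plasmids moved by broth mating, with transconjugants selected on LB agar containing ampicillin, rifampin and nalidixic acid, each at 50 μg/ml. Where mating failed, alkaline-lysis plasmid extracts were electroporated and selected on ampicillin 50 μg/ml. β-lactam MICs were read by Etest, with and without clavulanic acid.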

Klebsiella pneumoniae [2] = experiment: Antimicrobial activity against CTX-M-2 and TEM-1 producing Klebsiella pneumoniae transconjugants/transformants with PFGE pulsotype H by Etest in presence of clavulanic acid; type: functional
Escherichia coli [3] = experiment: Antimicrobial activity against CTX-M-2 and TEM-1 producing Escherichia coli transconjugants/transformants with PFGE pulsotype A by Etest in presence of clavulanic acid
Klebsiella pneumoniae [4] = experiment: Antimicrobial activity against CTX-M-2 producing Klebsiella pneumoniae with PFGE pulsotype A by Etest in presence of clavulanic acid; type: functional
Procedure, shortened: (§2)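 Clinical K. pneumoniae isolates from a neonatal ICU outbreak near São Paulo were typed by XbaI PFGE using Tenover criteria. Cultures were grown in LB broth at 37°C. Etest MICs followed the manufacturer's instructions, with cefotaxime and ceftazidime each tested with and without clavulanic acid.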

Klebsiella pneumoniae [5] = experiment: Antimicrobial activity against SHV-5 producing Klebsiella pneumoniae transconjugants/transformants with PFGE pulsotype D by Etest; type: functional; procedure, shortened: as §1
Klebsiella pneumoniae [6] = experiment: Antimicrobial activity against CTX-M-2 producing Klebsiella pneumoniae with PFGE pulsotype F by Etest in presence of clavulanic acid; type: functional; procedure, shortened: as §2
Klebsiella pneumoniae [7] = experiment: Antimicrobial activity against CTX-M-2 producing Klebsiella pneumoniae with PFGE pulsotype I by Etest in presence of clavulanic acid; type: functional; procedure, shortened: as §2
Escherichia coli [8] = experiment: Antimicrobial activity against Escherichia coli str. K-12 substr. DH10B harboring plasmid CTX-M-2; type: functional; settings: K-12 DH10B
Procedure, shortened: (§3)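 blaCTX-M PCR products were cut with XbaI/BamHI and cloned into pBC-SK(−), then electroporated into E. coli DH10B. Transformants were selected on LB agar with ampicillin 50 μg/ml and chloramphenicol 30 μg/ml, and sequences were confirmed. These clones were used for β-lactam MICs, with and without clavulanic acid.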

Klebsiella pneumoniae [9] = experiment: Antimicrobial activity against CTX-M-2 producing Klebsiella pneumoniae with PFGE pulsotype F by Etest; type: functional
Klebsiella pneumoniae [10] = experiment: Antimicrobial activity against SHV-5 producing Klebsiella pneumoniae with PFGE pulsotype D by Etest; type: functional; procedure, shortened: as §2
Klebsiella pneumoniae [11] = experiment: Antimicrobial activity against SHV-5 producing Klebsiella pneumoniae with PFGE pulsotype D by Etest in presence of clavulanic acid; type: functional
Klebsiella pneumoniae [12] = experiment: Antimicrobial activity against CTX-M-2 producing Klebsiella pneumoniae with PFGE pulsotype A by Etest; type: functional; procedure, shortened: as §2
Klebsiella pneumoniae [13] = experiment: Antimicrobial activity against CTX-M-59 producing Klebsiella pneumoniae with PFGE pulsotype E by Etest in presence of clavulanic acid; type: functional
Procedure, shortened: (§4)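 MICs were determined by Etest strips following the manufacturer's instructions, using cefotaxime and ceftazidime each combined with clavulanic acid. The test strains were clinical NICU outbreak isolates confirmed as ESBL producers by disk diffusion. Pulsotypes were assigned by XbaI PFGE using Tenover relatedness criteria. Cultures were routinely grown in LB broth at 37°C.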

Klebsiella pneumoniae [14] = experiment: Antimicrobial activity against CTX-M-59 and TEM-1 producing Klebsiella pneumoniae transconjugants/transformants with PFGE pulsotype E by Etest in presence of clavulanic acid; type: functional; procedure, shortened: as §1
Klebsiella pneumoniae [15] = experiment: Antimicrobial activity against SHV-5 producing Klebsiella pneumoniae transconjugants/transformants with PFGE pulsotype D by Etest in presence of clavulanic acid; type: functional; procedure, shortened: as §1
Escherichia coli [16] = experiment: Antimicrobial activity against Escherichia coli str. K-12 substr. DH10B harboring plasmid CTX-M-59; type: functional; settings: K-12 DH10B; procedure, shortened: as §3
Klebsiella pneumoniae [17] = experiment: Antimicrobial activity against CTX-M-2 producing Klebsiella pneumoniae with PFGE pulsotype B by Etest in presence of clavulanic acid; type: functional; procedure, shortened: as §2
Escherichia coli [18] = experiment: Antimicrobial activity against Escherichia coli str. K-12 substr. DH10B harboring plasmid CTX-M-59 in presence of clavulanic acid; type: functional; settings: K-12 DH10B; procedure, shortened: as §3
Klebsiella pneumoniae [19] = experiment: Antimicrobial activity against CTX-M-2 and TEM-1 producing Klebsiella pneumoniae transconjugants/transformants with PFGE pulsotype B by Etest in presence of clavulanic acid; type: functional; procedure, shortened: as §1
Klebsiella pneumoniae [20] = experiment: Antimicrobial activity against CTX-M-2 producing Klebsiella pneumoniae with PFGE pulsotype J by Etest in presence of clavulanic acid; type: functional; procedure, shortened: as §2
Klebsiella pneumoniae [21] = experiment: Antimicrobial activity against CTX-M-2 producing Klebsiella pneumoniae with PFGE pulsotype B by Etest; type: functional; procedure, shortened: as §2
Klebsiella pneumoniae [22] = experiment: Antimicrobial activity against CTX-M-2 producing Klebsiella pneumoniae with PFGE pulsotype H by Etest; type: functional; procedure, shortened: as §2
Klebsiella pneumoniae [23] = experiment: Antimicrobial activity against CTX-M-2 and TEM-1 producing Klebsiella pneumoniae transconjugants/transformants with PFGE pulsotype F by Etest in presence of clavulanic acid; type: functional; procedure, shortened: as §1
Klebsiella pneumoniae [24] = experiment: Antimicrobial activity against CTX-M-59 and TEM-1 producing Klebsiella pneumoniae transconjugants/transformants with PFGE pulsotype G by Etest in presence of clavulanic acid; type: functional; procedure, shortened: as §1
Klebsiella pneumoniae [25] = experiment: Antimicrobial activity against CTX-M-59 producing Klebsiella pneumoniae with PFGE pulsotype G by Etest; type: functional; procedure, shortened: as §2
Klebsiella pneumoniae [26] = experiment: Antimicrobial activity against CTX-M-59 and TEM-1 producing Klebsiella pneumoniae transconjugants/transformants with PFGE pulsotype C by Etest in presence of clavulanic acid; type: functional; procedure, shortened: as §1
Klebsiella pneumoniae [27] = experiment: Antimicrobial activity against CTX-M-59 producing Klebsiella pneumoniae with PFGE pulsotype C by Etest in presence of clavulanic acid; type: functional; procedure, shortened: as §2
Klebsiella pneumoniae [28] = experiment: Antimicrobial activity against CTX-M-2 producing Klebsiella pneumoniae with PFGE pulsotype J by Etest; type: functional
Klebsiella pneumoniae [29] = experiment: Antimicrobial activity against CTX-M-2 producing Klebsiella pneumoniae with PFGE pulsotype H by Etest in presence of clavulanic acid; type: functional
Procedure, shortened: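 Etest strips used per manufacturer's instructions to read MICs of cefotaxime and ceftazidime, each with clavulanic acid, on clinical NICU K. pneumoniae outbreak isolates. Isolates were typed by XbaI PFGE using Tenover criteria and routinely grown in LB broth at 37°C.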

Klebsiella pneumoniae [30] = experiment: Antimicrobial activity against CTX-M-59 producing Klebsiella pneumoniae with PFGE pulsotype E by Etest; type: functional
Klebsiella pneumoniae [31] = experiment: Antimicrobial activity against CTX-M-59 producing Klebsiella pneumoniae with PFGE pulsotype G by Etest in presence of clavulanic acid; type: functional; procedure, shortened: as §4
Klebsiella pneumoniae [32] = experiment: Antimicrobial activity against CTX-M-2 producing Klebsiella pneumoniae with PFGE pulsotype I by Etest; type: functional
Klebsiella pneumoniae [33] = experiment: Antimicrobial activity against CTX-M-2 and TEM-1 producing Klebsiella pneumoniae transconjugants/transformants with PFGE pulsotype I by Etest in presence of clavulanic acid; type: functional; procedure, shortened: as §1
Escherichia coli [34] = experiment: Antimicrobial activity against Escherichia coli str. K-12 substr. DH10B harboring plasmid CTX-M-2 in presence of clavulanic acid; type: functional; settings: K-12 DH10B; procedure, shortened: as §3
Klebsiella pneumoniae [35] = experiment: Antimicrobial activity against CTX-M-59 producing Klebsiella pneumoniae with PFGE pulsotype C by Etest; type: functional
Klebsiella pneumoniae [36] = experiment: Antimicrobial activity against CTX-M-2 and TEM-1 producing Klebsiella pneumoniae transconjugants/transformants with PFGE pulsotype I by Etest; type: functional; procedure, shortened: as §1
Klebsiella pneumoniae [37] = experiment: Antimicrobial activity against CTX-M-59 and TEM-1 producing Klebsiella pneumoniae transconjugants/transformants with PFGE pulsotype C by Etest; type: functional; procedure, shortened: as §1
Klebsiella pneumoniae [38] = experiment: Antimicrobial activity against CTX-M-59 and TEM-1 producing Klebsiella pneumoniae transconjugants/transformants with PFGE pulsotype G by Etest; type: functional; procedure, shortened: as §1
Klebsiella pneumoniae [39] = experiment: Antimicrobial activity against CTX-M-2 and TEM-1 producing Klebsiella pneumoniae transconjugants/transformants with PFGE pulsotype B by Etest; type: functional; procedure, shortened: as §1
Klebsiella pneumoniae [40] = experiment: Antimicrobial activity against CTX-M-2 and TEM-1 producing Klebsiella pneumoniae transconjugants/transformants with PFGE pulsotype F by Etest; type: functional; procedure, shortened: as §1
Klebsiella pneumoniae [41] = experiment: Antimicrobial activity against CTX-M-2 and TEM-1 producing Klebsiella pneumoniae transconjugants/transformants with PFGE pulsotype H by Etest; type: functional; procedure, shortened: as §1
Klebsiella pneumoniae [42] = experiment: Antimicrobial activity against CTX-M-59 and TEM-1 producing Klebsiella pneumoniae transconjugants/transformants with PFGE pulsotype E by Etest; type: functional; procedure, shortened: as §1
Klebsiella pneumoniae [43] = experiment: Antimicrobial activity against CTX-M-2 and TEM-1 producing Klebsiella pneumoniae transconjugants/transformants with PFGE pulsotype A by Etest; type: functional; procedure, shortened: as §1
Klebsiella pneumoniae [44] = experiment: Antimicrobial activity against CTX-M-2 and TEM-1 producing Klebsiella pneumoniae transconjugants/transformants with PFGE pulsotype J by Etest; type: functional; procedure, shortened: as §1

CO/N=C(\C(=O)N[C@@H]1C(=O)N2C(C(=O)O)=C(COC(C)=O)CS[C@H]12)c1csc(N)n1 [CEFOTAXIME]
MIC (Klebsiella pneumoniae [1]): 0.125 µg/mL | MIC (Klebsiella pneumoniae [2]): 0.94 µg/mL | MIC (Escherichia coli [3]): 0.094 µg/mL | MIC (Klebsiella pneumoniae [4]): 0.094 µg/mL | MIC (Klebsiella pneumoniae [5]): 12 µg/mL (≈ 26.3 µM) | MIC (Klebsiella pneumoniae [6]): 0.094 µg/mL | MIC (Klebsiella pneumoniae [7]): 0.094 µg/mL | MIC (Escherichia coli [8]): 128 µg/mL (≈ 281 µM) | MIC (Klebsiella pneumoniae [9]): > 256 µg/mL | MIC (Klebsiella pneumoniae [10]): 48 µg/mL (≈ 105 µM) | MIC (Klebsiella pneumoniae [11]): 0.047 µg/mL | MIC (Klebsiella pneumoniae [12]): > 256 µg/mL | MIC (Klebsiella pneumoniae [13]): 0.125 µg/mL | MIC (Klebsiella pneumoniae [14]): 0.25 µg/mL | MIC (Klebsiella pneumoniae [15]): 0.47 µg/mL | MIC (Escherichia coli [16]): 96 µg/mL (≈ 211 µM) | MIC (Klebsiella pneumoniae [17]): 0.094 µg/mL | MIC (Escherichia coli [18]): 0.094 µg/mL | MIC (Klebsiella pneumoniae [19]): 0.094 µg/mL | MIC (Klebsiella pneumoniae [20]): 0.094 µg/mL | MIC (Klebsiella pneumoniae [21]): > 256 µg/mL | MIC (Klebsiella pneumoniae [22]): > 256 µg/mL | MIC (Klebsiella pneumoniae [23]): 0.125 µg/mL | MIC (Klebsiella pneumoniae [24]): 0.19 µg/mL | MIC (Klebsiella pneumoniae [25]): > 256 µg/mL | MIC (Klebsiella pneumoniae [26]): 0.19 µg/mL | MIC (Klebsiella pneumoniae [27]): 0.094 µg/mL | MIC (Klebsiella pneumoniae [28]): > 256 µg/mL | MIC (Klebsiella pneumoniae [29]): 1 µg/mL | MIC (Klebsiella pneumoniae [30]): > 256 µg/mL | MIC (Klebsiella pneumoniae [31]): 0.5 µg/mL | MIC (Klebsiella pneumoniae [32]): > 256 µg/mL | MIC (Klebsiella pneumoniae [33]): 0.125 µg/mL | MIC (Escherichia coli [34]): 0.094 µg/mL | MIC (Klebsiella pneumoniae [35]): > 256 µg/mL

O=C(O)c1cn(C2CC2)c2cc(N3CCNCC3)c(F)cc2c1=O [CIPROFLOXACIN]
MIC (Klebsiella pneumoniae [10]): 0.023 µg/mL (≈ 0.0694 µM) | MIC (Klebsiella pneumoniae [12]): 0.023 µg/mL (≈ 0.0694 µM) | MIC (Klebsiella pneumoniae [21]): 0.032 µg/mL (≈ 0.0966 µM) | MIC (Klebsiella pneumoniae [22]): 0.023 µg/mL (≈ 0.0694 µM) | MIC (Klebsiella pneumoniae [25]): 0.125 µg/mL (≈ 0.377 µM) | MIC (Klebsiella pneumoniae [28]): 0.023 µg/mL (≈ 0.0694 µM) | MIC (Klebsiella pneumoniae [30]): 0.032 µg/mL (≈ 0.0966 µM) | MIC (Klebsiella pneumoniae [32]): 0.032 µg/mL (≈ 0.0966 µM) | MIC (Klebsiella pneumoniae [35]): 0.032 µg/mL (≈ 0.0966 µM)

GENTAMICIN
MIC (Klebsiella pneumoniae [36]): > 256 µg/mL | MIC (Klebsiella pneumoniae [37]): > 256 µg/mL | MIC (Klebsiella pneumoniae [38]): > 256 µg/mL | MIC (Klebsiella pneumoniae [39]): > 256 µg/mL | MIC (Klebsiella pneumoniae [5]): 24 µg/mL | MIC (Klebsiella pneumoniae [9]): > 256 µg/mL | MIC (Klebsiella pneumoniae [10]): 24 µg/mL | MIC (Klebsiella pneumoniae [12]): > 256 µg/mL | MIC (Klebsiella pneumoniae [40]): > 256 µg/mL | MIC (Klebsiella pneumoniae [21]): > 256 µg/mL | MIC (Klebsiella pneumoniae [22]): > 256 µg/mL | MIC (Klebsiella pneumoniae [41]): > 256 µg/mL | MIC (Klebsiella pneumoniae [42]): > 256 µg/mL | MIC (Klebsiella pneumoniae [25]): > 256 µg/mL | MIC (Klebsiella pneumoniae [43]): > 256 µg/mL | MIC (Klebsiella pneumoniae [44]): 128 µg/mL | MIC (Klebsiella pneumoniae [30]): > 256 µg/mL | MIC (Klebsiella pneumoniae [32]): 256 µg/mL | MIC (Klebsiella pneumoniae [35]): > 256 µg/mL
